Test results published in ChEMBL document CHEMBL1144503, “Structure determination of inonotsuoxides A and B and in vivo anti-tumor promoting activity of inotodiol from the sclerotia of Inonotus obliquus” (Bioorg Med Chem, 2007).

Tests used:
Raji = test: Cell viability in Raji cells at 1000 mol ratio/TPA relative to control; assay type: functional, Homo sapiens
In short: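 Raji cells under the EBV-EA induction conditions (n-butyric acid 4 mmol plus TPA 32 pmol, 48 h, 37 C), with test compound added in DMSO at 1000 mol ratio to TPA. Viability was assayed by Trypan blue staining and reported as a percentage.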

Human gammaherpesvirus 4 [1] = test: Inhibition of TPA-induced EBV-EA activation in Raji cells at 1000 mol ratio/TPA relative to control; values are per cent of control
Human gammaherpesvirus 4 [2] = test: Inhibition of TPA-induced EBV-EA activation in Raji cells at 10 mol ratio/TPA relative to control; values are per cent of control
Human gammaherpesvirus 4 [3] = test: Inhibition of TPA-induced EBV-EA activation in Raji cells at 100 mol ratio/TPA relative to control; values are per cent of control
Human gammaherpesvirus 4 [4] = test: Inhibition of TPA-induced EBV-EA activation in Raji cells at 500 mol ratio/TPA relative to control; values are per cent of control
Mus musculus [5] = species on record: Mus musculus; test: Suppression of DMBA/TPA-induced papilloma-formation in ICR mouse within 10 week; assay type: functional
Mus musculus [6] = species on record: Mus musculus; test: Toxicity in ICR mouse with DMBA/TPA-induced papilloma; assay type: organism-based; settings: in vivo
In short: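 Specific pathogen-free female ICR mice, 6 weeks old, in three groups of 15. Shaved backs were initiated topically with DMBA (390 nmol) in 0.1 ml acetone. From one week later, TPA (1.7 nmol) in 0.1 ml acetone was applied to the skin twice weekly. Treated groups also received 85 nmol of test agent with TPA. Mice were followed to week 20.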

Mus musculus [7] = species on record: Mus musculus; test: Suppression of DMBA/TPA-induced papilloma-formation in ICR mouse at 85 nmol within 10 week; assay type: functional

Row | SMILES | Activity (Raji) [%] | level, % of control (Human gammaherpesvirus 4 [1]) [%] | level, % of control (Human gammaherpesvirus 4 [2]) [%] | level, % of control (Human gammaherpesvirus 4 [3]) [%] | level, % of control (Human gammaherpesvirus 4 [4]) [%] | Activity (Mus musculus [5]) [%] | Activity (Mus musculus [6]) | Activity (Mus musculus [7]) [%]
1 | CC(C)=CCC[C@@H](C(=O)O)[C@H]1CC[C@@]2(C)C3=C(CC[C@]12C)[C@@]1(C)CC[C@H](O)C(C)(C)[C@@H]1CC3 [TRAMETENOLIC ACID] | 70 | 9.2 | 98.6 | 75.4 | 45 | – | – | –
2 | C[C@@H]([C@H]1CC[C@@]2(C)C3=C(CC[C@]12C)[C@@]1(C)CC[C@H](O)C(C)(C)[C@@H]1CC3)[C@H]1C[C@H](O)C(C)(C)O1 [INONOTSUOXIDE A] | 70 | 6.3 | 94.3 | 71.3 | 42 | – | – | –
3 | CC(=O)O[C@H]1C[C@H]([C@@H](C)[C@H]2CC[C@@]3(C)C4=C(CC[C@]23C)[C@@]2(C)CC[C@H](OC(C)=O)C(C)(C)[C@@H]2CC4)OC1(C)C | 70 | – | – | – | – | – | – | –
4 | CC(=O)O[C@H]1CC[C@]2(C)C3=C(CC[C@H]2C1(C)C)[C@]1(C)CC[C@H]([C@@H](CCC=C(C)C)C(=O)O)[C@@]1(C)CC3 [ACETYL TRAMETENOLIC ACID] | 70 | 12.7 | 100 | 79 | 47.8 | – | – | –
5 | CC(C)=CC[C@@H](O)[C@@H](C)[C@H]1CC[C@@]2(C)C3=C(CC[C@]12C)[C@@]1(C)CC[C@H](O)C(C)(C)[C@@H]1CC3 [INOTODIOL] | 70 | 2.4 | 93.1 | 66.1 | 37.6 | <30 | Non-toxic | –
6 | CC1(C)CC[C@]2(C(=O)O)CC[C@]3(C)C(=CC[C@@H]4[C@@]5(C)CC[C@H](O)C(C)(C)[C@@H]5CC[C@]43C)[C@@H]2C1 [OLEANOLIC_ACID] | – | – | – | – | – | – | Non-toxic | <30
7 | CC(C)=CCC[C@@H](C)[C@H]1CC[C@@]2(C)C3=C(CC[C@]12C)[C@@]1(C)CC[C@H](O)C(C)(C)[C@@H]1CC3 [LANOSTEROL] | 70 | 4.9 | 96.3 | 74.3 | 44.7 | – | – | –
